Experimental data as given in ChEMBL document CHEMBL1155721, “Isolation of dolastatin 10 from the marine cyanobacterium Symploca species VP642 and total stereochemistry and biological evaluation of its analogue symplostatin 1” (J Nat Prod, 2001).
Calls of active or inactive are those of the source. The rule behind the calls is not given here.

Legend:
[1] = Antitumor activity against drug-insensitive mouse 16/C cell implanted in mouse at 1.25 mg/kg, iv total dosing schedule on day 1 and day 4 to 6; type: functional
In short: (§1)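 Mice bearing early-stage subcutaneously implanted solid tumours; treatment given intravenously. Activity expressed as T/C and as log kill, (T − C)/(3.32·Td). T and C are the median days for treated and control tumours to reach 750-1000 mg. Td is the tumour volume doubling time.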

[2] = tested on: KB; assay: Cytotoxicity against human KB cells; type: functional, cell-based
In short: (§2)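 In vitro cytotoxicity was read out by the sulforhodamine B (SRB) assay, and IC50 values were derived from it.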

[3] = tested on: A10; assay: Antitumor activity against rat A10 cells assessed as total loss of cellular microtubule at 2.5 nM after 18 hrs by indirect immunofluorescence; type: functional, cell-based
[4] = tested on: MC-38; assay: Antitumor activity against drug-insensitive mouse C38 cell implanted in mouse at 3 mg/kg, iv total dosing schedule on day 3; type: functional; in short: as §1
[5] = tested on: Mus musculus; assay: Liver toxicity in iv dosed mouse; type: organism-based; conditions: in vivo
[6] = tested on: A10; assay: Antitumor activity against rat A10 cells assessed as loss of cellular microtubule after 18 hrs by indirect immunofluorescence; type: functional, cell-based; conditions: A10, 18 h
In short: (§3)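 Rat A-10 cells were plated on glass coverslips and left to attach and grow for at least 24 h. Drug was then added for 18 h. Cells were fixed and cellular microtubules were visualised by indirect immunofluorescence.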

[7] = Antitumor activity against adriamycin-resistant early stage mouse M17/ADR cell implanted in mouse at 2.8 mg/kg, iv total dosing schedule on day 1 and day 4,7,8; type: functional; in short: as §1
[8] = tested on: LoVo; assay: Cytotoxicity against human LoVo cells; type: functional, cell-based; in short: as §2
[9] = tested on: Mus musculus; assay: Gastro intestinal toxicity in iv dosed mouse; type: organism-based; conditions: in vivo
[10] = tested on: Mus musculus; assay: Toxicity in iv dosed mouse on 1 day; type: organism-based; conditions: in vivo, 24 h
In short: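 Mice received a single intravenous injection on day 1 at 1.0 or 1.4 mg/kg, and lethality was recorded.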

[11] = tested on: Mus musculus; assay: Toxicity in iv dosed mouse assessed as local tissue damage; type: organism-based; conditions: in vivo
[12] = Antitumor activity against adriamycin-resistant early stage mouse M16/C/ADR cell implanted in mouse at 3.15 mg/kg, iv total dosing schedule on day 1 and day 3, 5 to 9; type: functional; in short: as §1
[13] = tested on: A10; assay: Antitumor activity against rat A10 cells assessed as total loss of cellular microtubule at 150 nM after 18 hrs by indirect immunofluorescence; type: functional, cell-based
[14] = tested on: A10; assay: Antitumor activity against rat A10 cells assessed as total loss of cellular microtubule at 0.75 nM after 18 hrs by indirect immunofluorescence; type: functional, cell-based; in short: as §3

SMILES: CC[C@H](C)[C@@H]([C@@H](CC(=O)N1CCC[C@H]1[C@H](OC)[C@@H](C)C(=O)N[C@@H](Cc1ccccc1)c1nccs1)OC)N(C)C(=O)[C@@H](NC(=O)[C@H]([C@@H](C)CC)N(C)C)C(C)C [SYMPLOSTATIN 1]
- T/C [1]: 0%
- IC50 ([2]; Homo sapiens, KB): 0.15 nM
- Activity [3]: Active
- T/C [4]: 0%
- Activity [5]: Toxic
- EC50 [6]: 0.6 nM
- T/C [7]: 32%
- IC50 ([8]; Homo sapiens, LoVo): 0.34 nM
- Activity [9]: Toxic
- LD20 [10]: 1 mg/kg
- LD60 [10]: 1.4 mg/kg
- Activity [11]: Toxic
- T/C [12]: 36%

SMILES: CC[C@]1(O)C[C@@H]2CN(CCc3c([nH]c4ccccc34)[C@@](C(=O)OC)(c3cc4c(cc3OC)N(C)[C@H]3[C@@](O)(C(=O)OC)[C@H](OC(C)=O)[C@]5(CC)C=CCN6CC[C@]43[C@@H]65)C2)C1
- Activity [13]: Active

SMILES: CC[C@H](C)[C@@H]([C@@H](CC(=O)N1CCC[C@H]1[C@H](OC)[C@@H](C)C(=O)N[C@@H](Cc1ccccc1)c1nccs1)OC)N(C)C(=O)[C@@H](NC(=O)[C@H](C(C)C)N(C)C)C(C)C (stereo in doubt; 1)
- Activity [14]: Active

SMILES: CC[C@H](C)[C@@H]([C@@H](CC(=O)N1CCC[C@H]1[C@H](OC)[C@@H](C)C(=O)N[C@@H](Cc1ccccc1)c1nccs1)OC)N(C)C(=O)[C@@H](NC(=O)[C@H](C(C)C)N(C)C)C(C)C (stereo in doubt) [DOLASTATIN-10]
- IC50 ([2]; kb): 0.041 nM
- IC50 ([8]; lovo): 0.066 nM

SMILES: CC[C@H](C)[C@@H]([C@@H](CC(=O)N1CCC[C@H]1[C@H](OC)[C@@H](C)C(=O)N[C@@H](Cc1ccccc1)c1nccs1)OC)N(C)C(=O)[C@@H](NC(=O)[C@H](C(C)C)N(C)C)C(C)C (stereo in doubt; 1) [DOLASTATIN-10]
- IC50 ([2]; Homo sapiens, KB): 0.052 nM
- EC50 [6]: 0.25 nM
- IC50 ([8]; Homo sapiens, LoVo): 0.076 nM
